# The source made the active and inactive calls. The calls are words filed in the database; no cut-off is given here.
# Legend:
# [1] = species: Homo sapiens; assay: Stabilization of fluorescently-labeled human ER_pT594 peptide/human 14-3-3 zeta expressed in Escherichia coli BL21 (DE3)STAR competent cells protein-protein interaction assessed as increase in FP signal of 14-3-3/phosphopeptide complex incubated for 1 hr by Fluorescence polarization assay
# Procedure, shortened: (§1)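 14-3-3ζ/phosphopeptide fluorescence polarization assay run as a concentration-response. EC1.2 is the compound concentration (μM) giving a 20% rise in FP signal of the 14-3-3/phosphopeptide complex, read from the curve. Triplicate, three independent experiments, errors as standard deviation.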
# [2] = species: Homo sapiens; assay: (§2) Stabilization of fluorescently-labeled human ER_pT594 peptide/human 14-3-3 zeta expressed in Escherichia coli BL21 (DE3)STAR competent cells protein-protein interaction assessed as fold increase in FP signal of 14-3-3/phosphopeptide complex at […] incubated for 1 hr by Fluorescence polarization assay relative to DMSO
# [3] = species: Homo sapiens; assay: as §2, with “GR_pT524” for “ER_pT594”
# [4] = species: Homo sapiens; assay: Stabilization of fluorescently-labeled human GR_pT524 peptide/human 14-3-3 zeta expressed in Escherichia coli BL21 (DE3)STAR competent cells protein-protein interaction assessed as increase in FP signal of 14-3-3/phosphopeptide complex incubated for 1 hr by Fluorescence polarization assay; procedure, shortened: as §1
# [5] = species: Homo sapiens; assay: Stabilization of fluorescently-labeled human GR_pT524 peptide/human 14-3-3 zeta expressed in Escherichia coli BL21 (DE3)STAR competent cells protein-protein interaction assessed as increase in FP signal of 14-3-3/phosphopeptide complex at […] incubated for 1 hr by Fluorescence polarization assay
# [6] = species: Homo sapiens; assay: Stabilization of fluorescently-labeled human ER_pT594 peptide/human 14-3-3 zeta expressed in Escherichia coli BL21 (DE3)STAR competent cells protein-protein interaction assessed as increase in FP signal of 14-3-3/phosphopeptide complex at […] incubated for 1 hr by Fluorescence polarization assay
# [7] = Apparent permeability across apical to basolateral side in human Caco-2 cells at 10 uM incubated for 2 hrs; assay type: ADME, cell-based; conditions: caco-2, 2 h
# [8] = molecular target: T1, Glucocorticoid receptor (Homo sapiens) (UniProt P04150); assay: Displacement of [3H]dexamethasone from human glucocorticoid receptor by scintillation based radioligand binding assay
# T1 sequence (whole entry): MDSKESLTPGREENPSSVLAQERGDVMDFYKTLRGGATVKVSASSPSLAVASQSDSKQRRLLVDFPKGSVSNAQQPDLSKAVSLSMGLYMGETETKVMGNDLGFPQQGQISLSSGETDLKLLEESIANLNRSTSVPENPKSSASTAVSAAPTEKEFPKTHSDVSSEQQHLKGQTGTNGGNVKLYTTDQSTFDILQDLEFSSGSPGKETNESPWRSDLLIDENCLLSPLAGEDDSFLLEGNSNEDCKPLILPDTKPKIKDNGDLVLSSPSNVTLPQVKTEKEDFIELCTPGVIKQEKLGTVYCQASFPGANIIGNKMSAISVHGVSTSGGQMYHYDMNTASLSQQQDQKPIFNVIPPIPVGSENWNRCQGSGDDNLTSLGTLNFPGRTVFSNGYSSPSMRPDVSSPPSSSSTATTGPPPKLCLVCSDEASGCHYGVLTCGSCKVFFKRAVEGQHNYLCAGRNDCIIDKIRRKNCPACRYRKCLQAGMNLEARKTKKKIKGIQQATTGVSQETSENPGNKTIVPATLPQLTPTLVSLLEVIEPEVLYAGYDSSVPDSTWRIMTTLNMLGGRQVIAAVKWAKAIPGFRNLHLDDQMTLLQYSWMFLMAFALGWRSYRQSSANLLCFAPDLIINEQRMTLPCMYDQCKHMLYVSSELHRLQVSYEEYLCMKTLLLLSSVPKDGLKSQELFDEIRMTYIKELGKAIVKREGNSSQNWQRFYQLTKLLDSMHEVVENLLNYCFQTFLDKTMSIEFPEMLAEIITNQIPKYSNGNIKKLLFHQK
# [9] = species: Homo sapiens; assay: Stabilization of human GR_pT524 peptide/6His-tagged human 14-3-3 zeta protein-protein interaction at 1 mM by surface plasmon resonance analysis
# [10] = species: Homo sapiens; assay: Selectivity index, ratio of EC20 for stabilization of fluorescently-labeled human GR_pT524 peptide/human 14-3-3 zeta expressed in Escherichia coli BL21 (DE3)STAR competent cells protein-protein interaction to EC20 for stabilization of fluorescently-labeled human ER_pT594 peptide/human 14-3-3 zeta expressed in Escherichia coli BL21 (DE3)STAR competent cells protein-protein interaction
Compound,EC20 [1],fold change (FC) [2],fold change (FC) [3],EC20 [4],Activity [6],also measured
O=C(C1=C(O)C(=O)N(c2ccc(O)c(C(=O)O)c2)[C@@H]1c1ccc([N+](=O)[O-])cc1)c1ccccc1,15 µM,2.3,1.6,32 µM,,
O=C(C1=C(O)C(=O)N(c2ccc(O)c(C(=O)O)c2)C1c1ccc([N+](=O)[O-])cc1)c1cccc(OC(F)F)c1 (stereo not drawn),,,,,inactive,Activity [5]: inactive
O=C(O)c1cc(N2C(=O)C(O)=C(C(=O)c3ccccc3Cl)C2c2ccc([N+](=O)[O-])cc2)ccc1O (stereo not drawn),73 µM,1.4,1.2,96 µM,,
O=C(C1=C(O)C(=O)N(c2ccccc2O)C1c1ccc([N+](=O)[O-])cc1)c1ccccc1 (stereo not drawn),75 µM,1.4,,,,Activity [5]: inactive; Papp [7]: 0.25 10^-6 cm/s
O=C(C1=C(O)C(=O)N(c2ccc(O)c(C(=O)O)c2)C1c1ccc([N+](=O)[O-])cc1)c1ccc(Cl)cc1 (racemic),,,,42 µM,,Activity [8]: inactive
"O=C(O)c1cc(N2C(=O)C(O)=C(c3ccccc3)C2c2ccc([N+](=O)[O-])cc2)ccc1O (single isomer, unassigned; (+))",,,,,inactive,
C=CC(C)(C)OC[C@H]1O[C@H](O[C@@H]2C3=C([C@H](C)COC(C)=O)C[C@H](O)[C@]3(C)/C=C3/[C@@H](COC)CC[C@H]3[C@@H](C)[C@H]2O)[C@H](O)[C@@H](O)[C@@H]1O,,,,,,Activity [9]: inactive; Activity [4]: inactive
O=C(C1=C(O)C(=O)N(c2ccc(O)cc2)C1c1ccc([N+](=O)[O-])cc1)c1ccccc1 (stereo not drawn),87 µM,1.6,,,,Activity [5]: inactive; Papp [7]: 0.13 10^-6 cm/s
Nc1ccc(C2C(C(=O)c3ccccc3)=C(O)C(=O)N2c2ccc(O)c(C(=O)O)c2)cc1 (stereo not drawn),,,,,inactive,Activity [5]: inactive
O=C(C1=C(O)C(=O)N(c2ccc(O)c(C(=O)O)c2)C1c1ccc([N+](=O)[O-])cc1)c1ccccc1 (stereo not drawn),28 µM,1.9,1.4,63 µM,,Ratio [10]: 2; Papp [7]: 0.047 10^-6 cm/s
O=C(O)c1cc(N2C(=O)C(O)=C(Cc3ccccc3)C2c2ccc([N+](=O)[O-])cc2)ccc1O (stereo not drawn),175 µM,1.2,1.3,82 µM,,
O=C(C1=C(O)C(=O)N(c2ccc(O)c(C(=O)O)c2)[C@H]1c1ccc([N+](=O)[O-])cc1)c1ccccc1,,,1.2,162 µM,inactive,
O=C(C1=C(O)C(=O)N(c2ccc(O)c(C(=O)O)c2)C1c1ccccc1)c1ccccc1 (stereo not drawn),,,,,inactive,Activity [5]: inactive
O=C(C1=C(O)C(=O)N(c2ccc(O)c(C(=O)O)c2)C1c1ccc2c(c1)COC2=O)c1ccccc1 (stereo not drawn),63 µM,1.6,1.2,150 µM,,
"O=C(O)c1cc(N2C(=O)C(O)=C(c3ccccc3)C2c2ccc([N+](=O)[O-])cc2)ccc1O (single isomer, unassigned; (-))",,,1.5,40 µM,inactive,
O=C(C1=C(O)C(=O)N(c2ccc(O)c(C(=O)O)c2)[C@@H]1c1ccc([N+](=O)[O-])cc1)c1ccc(Cl)cc1,,,,30 µM,,
O=C(C1=C(O)C(=O)N(c2ccc(O)c(C(=O)O)c2)[C@H]1c1ccc([N+](=O)[O-])cc1)c1ccc(Cl)cc1,,,,126 µM,inactive,
O=C(O)c1cc(N2C(=O)C(O)=C(c3ccccc3)C2c2ccc([N+](=O)[O-])cc2)ccc1O (racemic),,,1.4,45 µM,inactive,
